Screening data as filed in PubChem.
Calb FLC: C. albicans growth modulation with fluconazole; C. albicans CaCi-2 (fluconazole-resistant clinical isolate) + fluconazole, Alamar Blue growth, 48 h; growth inhibition, % (test concentration not listed); actives 0.57% (n = 300,000); AID 1979;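 active means growth inhibition above about 58% in most replicates, limit read from the data, passing the limit was not always enough; inconclusive means exactly half the replicates above a set limit; inactive means most replicates below a set limit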;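 further: all wells also contain fluconazole at 8 µg/ml as a sub-toxic cotreatment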
Mdm2-MdmX inh: disrupts the human Mdm2-MdmX interaction | SaOS-2 split-luciferase Mdm2/MdmX complementation, luminescence | O15151+Q00987 | inhibition, % at 8 µM | actives 3% (n = 330,000);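 active means inhibition of at least 50% at 8 µM in the primary screen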
Target sequence (O15151 whole entry, looked up): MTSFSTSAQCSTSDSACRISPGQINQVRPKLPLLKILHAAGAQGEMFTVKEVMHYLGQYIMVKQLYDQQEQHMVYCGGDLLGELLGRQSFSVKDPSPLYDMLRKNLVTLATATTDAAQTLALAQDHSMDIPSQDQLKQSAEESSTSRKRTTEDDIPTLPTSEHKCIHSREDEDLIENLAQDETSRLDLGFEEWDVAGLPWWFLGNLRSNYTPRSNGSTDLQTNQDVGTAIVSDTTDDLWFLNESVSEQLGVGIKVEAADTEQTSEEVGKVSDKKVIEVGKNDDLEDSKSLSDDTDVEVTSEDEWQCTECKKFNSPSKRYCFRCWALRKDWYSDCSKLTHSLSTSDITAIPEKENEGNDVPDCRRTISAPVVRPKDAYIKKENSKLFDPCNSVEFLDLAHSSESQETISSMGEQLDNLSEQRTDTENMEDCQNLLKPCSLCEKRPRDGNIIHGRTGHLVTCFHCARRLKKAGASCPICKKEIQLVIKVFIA
Target sequence (Q00987 whole entry, looked up): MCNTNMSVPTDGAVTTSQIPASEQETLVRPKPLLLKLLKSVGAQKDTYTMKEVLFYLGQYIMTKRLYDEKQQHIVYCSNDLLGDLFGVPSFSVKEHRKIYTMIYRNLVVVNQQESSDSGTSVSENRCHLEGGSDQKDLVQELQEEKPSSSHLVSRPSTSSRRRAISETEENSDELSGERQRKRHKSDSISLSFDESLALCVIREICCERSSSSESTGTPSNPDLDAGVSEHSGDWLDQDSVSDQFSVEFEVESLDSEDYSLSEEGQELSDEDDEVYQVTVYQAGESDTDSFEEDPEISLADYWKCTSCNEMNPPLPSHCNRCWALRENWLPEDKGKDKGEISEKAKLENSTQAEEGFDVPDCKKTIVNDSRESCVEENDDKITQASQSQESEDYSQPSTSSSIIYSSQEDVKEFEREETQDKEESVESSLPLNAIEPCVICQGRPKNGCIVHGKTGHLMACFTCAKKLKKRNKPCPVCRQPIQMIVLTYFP
SKKanGAS inh: SKKanGAS growth inhibition; inhibition, % at 7.5 µM; actives 1.3% (n = 300,000); S. pyogenes SKKanGAS, kanamycin growth, BacTiter-Glo, 6 h;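 active means mean replicate score, as percent of positive control median, at least 50; inconclusive means mean below 50 but one replicate at or above 50; inactive means mean and every replicate below 50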;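 further: strain carries kanamycin resistance gene driven by streptokinase promoter and grows in 40 µg/ml kanamycin; loss of luminescence reflects streptokinase promoter inhibition or plain growth inhibition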
Beta apoptosis: blocks beta cell apoptosis | INS-1E cytokine-induced death, ATP luminescence, 48 h; percent of positive-control rescue, neutral wells zero | protection from apoptosis, % (no concentration beside the values) | actives 0.8% (n = 300,000) | AID 435005;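 active means Every replicate reaches about 75%, or at least half do and their mean reaches it too, limit read from the data; inconclusive means At least half of replicates reach the limit but their mean does not; inactive means Under half of replicates reach the limit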;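 further: higher means more ATP so stronger rescue from cytokine killing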
T cruzi inh: T. cruzi replication inhibition; AID 1885; inhibition, % (no concentration beside the values); actives 1.4% (n = 300,000); T. cruzi beta-gal in NIH3T3, luminescence, 90 h;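 active means mean inhibition across valid replicates above about 55%, limit read from the data; inconclusive means mean below that limit but half or more replicates reach it; inactive means mean below it, under half of replicates reach it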;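 further: signal also drops with host cell toxicity which is not excluded here; higher percent means less beta-gal luminescence so fewer parasites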
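Read-out: Parasite load inhibition, % | Test system: Mouse NIH/3T3 fibroblasts infected with β-gal-expressing T. cruzi Tulahuen C4 | Amount: 5,000 cells/well | Medium: DMEM, 2% fetal bovine serum | Signal: GalScreen β-gal luminescence, detergent lysis, 60 min | Timing: 3 h attach, ≥90 h co-culture | Also added: Tulahuen C4 trypomastigotes, 5000/well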
CSC inhib: cancer stem cell inhibition; cancer stem cell-like cells viability, luminescence; inhibition, % at 7.5 µM; actives 1.1% (n = 300,000); AID 2717; in the data active means inhibition above about 75%; inconclusive means no clear call, values can overlap the other calls; tested in HMLE shEcad cells
A number is an active result. The list is not random: actives were taken first. Their share in the collection is about 5.7%.

How did COc1ccccc1-c1nnc(SCC(=O)Nc2ccc(N3CCOCC3)cc2)n1C do in these assays?
Calb FLC: inactive; Mdm2-MdmX inh: inactive; SKKanGAS inh: inactive; T cruzi inh: inactive; CSC inhib: inactive

How did COc1ccc(CN(C(=O)c2snc(C(N)=O)c2N)C(C(=O)NC2CCCC2)c2ccco2)cc1 (stereo unspecified) do in these assays?
Calb FLC: inactive; Mdm2-MdmX inh: inactive; SKKanGAS inh: inactive; Beta apoptosis: inactive; T cruzi inh: inactive; CSC inhib: inactive

How did CCc1ccc(OCC(=O)NNC(=S)NC(=O)C2CCCCC2)c(Br)c1 do in these assays?
Calb FLC: 84; Mdm2-MdmX inh: inactive; SKKanGAS inh: 90; Beta apoptosis: inactive; T cruzi inh: inactive; CSC inhib: inactive

What do the screens show for `Cc1ccc(CN2CCC(Oc3cccc(C(=O)N(C)CCN(C)C)c3)CC2)cc1C`?
Calb FLC: inactive; Mdm2-MdmX inh: inactive; SKKanGAS inh: inactive; Beta apoptosis: inactive; T cruzi inh: 57.4; CSC inhib: inactive

How did O=C(N/N=C/c1ccccc1)c1ccc(N2CCCC2=O)cc1 do in these assays?
Calb FLC: inactive; Mdm2-MdmX inh: inactive; SKKanGAS inh: inactive; Beta apoptosis: inactive; T cruzi inh: inactive; CSC inhib: inactive

How did O=c1[nH]c(=S)[nH]nc1Cc1ccc(Cl)c(Cl)c1 do in these assays?
Calb FLC: 91; Mdm2-MdmX inh: inactive; SKKanGAS inh: inactive; Beta apoptosis: inactive; T cruzi inh: inactive; CSC inhib: inactive

Results for CCCN1CCC(N(C)CCc2ccc(OC)c(OC)c2)CC1 ?
Calb FLC: inactive; Mdm2-MdmX inh: inactive; SKKanGAS inh: inactive; Beta apoptosis: inactive; T cruzi inh: 56.1; CSC inhib: inactive

How did O=C(N=Nc1c(O)[nH]c2ccc([N+](=O)[O-])cc12)c1cc(-c2ccccc2Cl)nc2ccccc12 do in these assays?
Mdm2-MdmX inh: inactive; Beta apoptosis: inactive; T cruzi inh: inactive; CSC inhib: inactive

How did Cc1ccc2nsnc2c1NS(=O)(=O)c1c(C)ccc2nsnc12 do in these assays?
Calb FLC: inactive; Mdm2-MdmX inh: inactive; SKKanGAS inh: inactive; Beta apoptosis: inactive; T cruzi inh: inactive; CSC inhib: inactive

Results for CC1(C)CC[C@]2(C(=O)O)CC[C@]3(C)C(=CC[C@@H]4[C@@]5(C)CC[C@H](O)C(C)(C)[C@@H]5CC[C@]43C)[C@@H]2C1 ?
Mdm2-MdmX inh: inactive; Beta apoptosis: inactive; CSC inhib: inactive

What do the screens show for `Cc1cccc(C)c1NC(=O)C1CCCN1S(=O)(=O)c1ccc2c(c1)n(C)c(=O)c(=O)n2C` (stereo unspecified)?
Calb FLC: inactive; Mdm2-MdmX inh: inactive; SKKanGAS inh: inactive; Beta apoptosis: inactive; T cruzi inh: inactive; CSC inhib: inactive

Results for Cc1ccc(NC(=O)COC(=O)CCc2c[nH]c3ccccc23)c(C)c1 ?
Mdm2-MdmX inh: inactive; Beta apoptosis: inactive; CSC inhib: inactive

How did Cc1cccc(/C=C2\Sc3ccc(C(=O)N4CCC(C)CC4)cc3N(C)C2=O)c1 do in these assays?
Calb FLC: inactive; Mdm2-MdmX inh: inactive; SKKanGAS inh: 76; Beta apoptosis: inactive; T cruzi inh: inactive; CSC inhib: inactive

What do the screens show for `COc1ccc([N+](=O)[O-])cc1NC(=O)CSCc1ccccc1C`?
Calb FLC: inactive; Mdm2-MdmX inh: inactive; SKKanGAS inh: inactive; Beta apoptosis: inactive; T cruzi inh: inactive; CSC inhib: inactive

Results for COC(=O)c1cc(-c2cccc([N+](=O)[O-])c2)c2c(=O)n(C)c(=O)n(C)c2n1 ?
Calb FLC: inactive; Mdm2-MdmX inh: inactive; SKKanGAS inh: inactive; Beta apoptosis: inactive; T cruzi inh: inactive; CSC inhib: inactive

How did O=NN(CCc1ccncc1)c1ccc(OCc2ccccc2)cc1 do in these assays?
Calb FLC: inactive; Mdm2-MdmX inh: inactive; SKKanGAS inh: inactive; Beta apoptosis: 99; T cruzi inh: 72; CSC inhib: inactive

What do the screens show for `CCN(CC)S(=O)(=O)c1ccc2c(c1)c(=O)c(C(=O)NCCN(C)CCc1ccccc1)cn2C`?
Calb FLC: inactive; Mdm2-MdmX inh: inactive; SKKanGAS inh: inactive; T cruzi inh: 55.7; CSC inhib: inactive

Results for CNC(=O)C(=O)NCC1OCCN1S(=O)(=O)c1ccc([N+](=O)[O-])cc1 (stereo unspecified) ?
Calb FLC: inactive; Mdm2-MdmX inh: inactive; SKKanGAS inh: inactive; T cruzi inh: inactive; CSC inhib: inactive

What do the screens show for `Cc1ccc(C(C)C)c(OCC(=O)OCC(=O)NC2CCS(=O)(=O)C2)c1` (stereo unspecified)?
Calb FLC: inactive; Mdm2-MdmX inh: inactive; SKKanGAS inh: inactive; Beta apoptosis: inactive; T cruzi inh: inactive; CSC inhib: inactive

What do the screens show for `Cc1ccc(CCNC(=O)C2CCN(S(=O)(=O)N3CCOCC3)CC2)cc1`?
Calb FLC: inactive; Mdm2-MdmX inh: inactive; SKKanGAS inh: inactive; Beta apoptosis: inactive; T cruzi inh: inactive; CSC inhib: inactive

What do the screens show for `Cc1ccc(C)c(N/C(N)=N/c2nc(C)cc(C)n2)c1`?
Calb FLC: inactive; Mdm2-MdmX inh: inactive; SKKanGAS inh: inactive; Beta apoptosis: inactive; T cruzi inh: 65; CSC inhib: inactive

How did COCc1nnc(NC(=O)c2ccc(S(=O)(=O)N(C)Cc3ccccc3)cc2)o1 do in these assays?
Calb FLC: inactive; Mdm2-MdmX inh: inactive; SKKanGAS inh: inactive; Beta apoptosis: inactive; T cruzi inh: inactive; CSC inhib: inactive

How did O=C(Nc1ccc([N+](=O)[O-])cn1)c1cc(-c2cccc(Cl)c2)nc2ccccc12 do in these assays?
Calb FLC: inactive; Mdm2-MdmX inh: inactive; SKKanGAS inh: inactive; Beta apoptosis: inactive; T cruzi inh: 56.3; CSC inhib: inactive

What do the screens show for `Cc1ccc(C(=O)NNC(=O)c2ccccc2O)cc1S(=O)(=O)N1CCCCC1`?
Calb FLC: inactive; Mdm2-MdmX inh: inactive; SKKanGAS inh: inactive; T cruzi inh: inactive; CSC inhib: inactive

What do the screens show for `O=C(c1cnn2c(C(F)(F)F)cc(-c3ccc4c(c3)OCO4)nc12)N1CCCCC1`?
Calb FLC: inactive; Mdm2-MdmX inh: inactive; SKKanGAS inh: inactive; Beta apoptosis: inactive; T cruzi inh: inactive; CSC inhib: inactive

What do the screens show for `CC(OC(=O)c1ccc(NC(=O)CC#N)cc1)C(=O)NC(=O)NC1CCCCC1` (stereo unspecified)?
Calb FLC: inactive; Mdm2-MdmX inh: inactive; SKKanGAS inh: 59; T cruzi inh: inactive; CSC inhib: inactive

How did COc1ccc(-c2cc([C@H]3[C@@H]4C=CCC[C@@]4(C)C(=O)N3Cc3ccccc3)ccc2F)cc1OC do in these assays?
Calb FLC: inactive; Mdm2-MdmX inh: inactive; SKKanGAS inh: inactive; Beta apoptosis: inactive; T cruzi inh: inactive; CSC inhib: 91

Results for O=C(COc1ccc2c(c1)CCC2)NCc1cccc(Cl)c1 ?
Calb FLC: 71.5; Mdm2-MdmX inh: inactive; SKKanGAS inh: inactive; Beta apoptosis: inactive; T cruzi inh: inactive; CSC inhib: inactive

How did CC(C)(C)c1ccc(C2=CC(c3ccccc3F)n3ncnc3N2)cc1 (stereo unspecified) do in these assays?
Calb FLC: inactive; Mdm2-MdmX inh: inactive; SKKanGAS inh: inactive; Beta apoptosis: inactive; T cruzi inh: inactive; CSC inhib: inactive

What do the screens show for `COc1ccc(C(=O)NC2CC2)cc1OC1CCN(C(C)CSC)CC1` (stereo unspecified)?
Calb FLC: inactive; Mdm2-MdmX inh: inactive; SKKanGAS inh: inactive; Beta apoptosis: inactive; T cruzi inh: inactive; CSC inhib: inactive

How did NC(=O)C1CCN(C(=O)c2cccc(S(=O)(=O)N3CCc4ccccc4C3)c2)CC1 do in these assays?
Calb FLC: inconclusive; Mdm2-MdmX inh: inactive; SKKanGAS inh: inactive; T cruzi inh: inactive; CSC inhib: inactive

How did CC(NC(=O)c1c(O)c2ccccc2n(C)c1=O)c1ccccc1 (stereo unspecified) do in these assays?
Calb FLC: inactive; Mdm2-MdmX inh: inactive; SKKanGAS inh: inactive; Beta apoptosis: inactive; T cruzi inh: inactive; CSC inhib: inactive
